The text below walks through data of ChEMBL document CHEMBL3351454, “Design, synthesis, antimicrobial evaluation and molecular docking studies of some new thiophene, pyrazole and pyridone derivatives bearing sulfisoxazole moiety” (2014).

The structures appear in SMILES notation. Converted amounts (≈) assume the structure as drawn. The source made the active and inactive calls. The calls are words filed in the database; no cut-off is given here.

The subject of one assay is Streptococcus pneumoniae. As to the kind of experiment: Antimicrobial activity against Streptococcus pneumoniae RCMB 010010 assessed as inhibition zone at 5 mg/ml after 24 hrs. In kind it is functional. The note with it: RCMB 010010, 24 h, read-out: IZ. The gist of the method: (§1)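 Agar diffusion on nutrient agar seeded with 10^6 CFU/mL bacteria. Filter-paper disks were loaded with 100 µL of a 5 mg/mL compound solution in DMF, with a DMF-only control. Incubation was 37 °C for 24 h. Inhibition zone in mm (mean ± SD, triplicate plates) was measured beyond the 6 mm diameter.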
As for `C=CCNc1sc(C(C)=O)c(N)c1C(=O)Nc1ccc(S(=O)(=O)Nc2onc(C)c2C)cc1`, the zone of inhibition at 5000 µg/mL came out at 20.6 mm.

For `Cc1cc(C)n(-c2ccc(S(=O)(=O)Nc3onc(C)c3C)cc2)c(=O)c1C#N`, the zone of inhibition at 5000 µg/mL is 23.8 mm.

For the next assay, the system named is Streptococcus pneumoniae. As to the kind of experiment: Antimicrobial activity against Streptococcus pneumoniae RCMB 010010 assessed as absence of turbidity after 24 hrs. In kind it is functional. The note with it: RCMB 010010, 24 h. The method, boiled down: (§2)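 Broth microdilution in Müller–Hinton broth. DMF stocks at 1000 µg/mL were diluted in broth to give twofold serial dilutions over 500–0.007 µg/mL. Bacterial inoculum was about 10^6 CFU/mL in 96-well plates, sealed and incubated at 37 °C for 24 h in a humid chamber. MIC was taken as the lowest concentration with no visible turbidity. DMF and uninoculated-medium controls were included. Only compounds giving zones >10 mm were tested.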
Broadly, the MIC is the lowest concentration that inhibits growth of the organism. For the compound `C=CCNc1sc(C(C)=O)c(N)c1C(=O)Nc1ccc(S(=O)(=O)Nc2onc(C)c2C)cc1`, the MIC came out at 0.98 µg/mL (≈ 2 µM).

As for `Cc1cc(C)n(-c2ccc(S(=O)(=O)Nc3onc(C)c3C)cc2)c(=O)c1C#N`, the MIC was 0.12 µg/mL (≈ 0.301 µM).

A further assay has as its system Bacillus subtilis. The experiment in a line: Antimicrobial activity against Bacillis subtilis RCMB 010067 assessed as inhibition zone at 5 mg/ml after 24 hrs. The format is functional. The note with it: RCMB 010067, 24 h, read-out: IZ. The gist of the method: as §1
In the case of `C=CCNc1sc(C(C)=O)c(N)c1C(=O)Nc1ccc(S(=O)(=O)Nc2onc(C)c2C)cc1`, the zone of inhibition at 5000 µg/mL worked out at 23.7 mm.

On to `Cc1cc(C)n(-c2ccc(S(=O)(=O)Nc3onc(C)c3C)cc2)c(=O)c1C#N`, for which the zone of inhibition at 5000 µg/mL is 25.3 mm.

The next assay has as its system Bacillus subtilis. The experiment in a line: Antimicrobial activity against Bacillis subtilis RCMB 010067 assessed as absence of turbidity after 24 hrs. The note with it: RCMB 010067, 24 h. The format is functional. The method, boiled down:
as §2
In the case of `C=CCNc1sc(C(C)=O)c(N)c1C(=O)Nc1ccc(S(=O)(=O)Nc2onc(C)c2C)cc1`, the MIC was found to be 0.12 µg/mL (≈ 0.245 µM).

As for `Cc1cc(C)n(-c2ccc(S(=O)(=O)Nc3onc(C)c3C)cc2)c(=O)c1C#N`, the MIC came to 0.06 µg/mL (≈ 0.151 µM).

The next assay deals with Staphylococcus epidermidis. As to the kind of experiment: Antimicrobial activity against Staphylococcus epidermidis RCMB 010024 assessed as inhibition zone at 5 mg/ml after 24 hrs. The note with it: RCMB 010024, 24 h, read-out: IZ. In kind it is functional. The gist of the method:
as §1
Turning to `C=CCNc1sc(C(C)=O)c(N)c1C(=O)Nc1ccc(S(=O)(=O)Nc2onc(C)c2C)cc1`, the zone of inhibition at 5000 µg/mL was 19.3 mm.

In the case of `Cc1cc(C)n(-c2ccc(S(=O)(=O)Nc3onc(C)c3C)cc2)c(=O)c1C#N`, the zone of inhibition at 5000 µg/mL came out at 21.4 mm.

A further assay deals with Staphylococcus epidermidis. As to the kind of experiment: Antimicrobial activity against Staphylococcus epidermidis RCMB 010024 assessed as absence of turbidity after 24 hrs. The note with it: RCMB 010024, 24 h. In kind it is functional. The method, boiled down:
as §2
Turning to `C=CCNc1sc(C(C)=O)c(N)c1C(=O)Nc1ccc(S(=O)(=O)Nc2onc(C)c2C)cc1`, the minimal inhibitory concentration (MIC) came out at 3.9 µg/mL (≈ 7.97 µM).

With `Cc1cc(C)n(-c2ccc(S(=O)(=O)Nc3onc(C)c3C)cc2)c(=O)c1C#N`, the MIC turned out to be 0.98 µg/mL (≈ 2.46 µM).

A further assay relates to Escherichia coli. As to the kind of experiment: Antimicrobial activity against Escherichia coli RCMB 010052 assessed as inhibition zone at 5 mg/ml after 24 hrs. The format is functional. The note with it: RCMB 010052, 24 h, read-out: IZ. The gist of the method: as §1
Regarding `C=CCNc1sc(C(C)=O)c(N)c1C(=O)Nc1ccc(S(=O)(=O)Nc2onc(C)c2C)cc1`, the zone of inhibition at 5000 µg/mL was determined as 18.3 mm.

For `Cc1cc(C)n(-c2ccc(S(=O)(=O)Nc3onc(C)c3C)cc2)c(=O)c1C#N`, the zone of inhibition at 5000 µg/mL came out at 20.9 mm.

A further assay has as its system Escherichia coli. As to the kind of experiment: Antimicrobial activity against Escherichia coli RCMB 010052 assessed as absence of turbidity after 24 hrs. In kind it is functional. The note with it: RCMB 010052, 24 h. The method, boiled down: as §2
Regarding `C=CCNc1sc(C(C)=O)c(N)c1C(=O)Nc1ccc(S(=O)(=O)Nc2onc(C)c2C)cc1`, the MIC stood at 7.81 µg/mL (≈ 16 µM).

Consider `Cc1cc(C)n(-c2ccc(S(=O)(=O)Nc3onc(C)c3C)cc2)c(=O)c1C#N`, for which the MIC was 0.98 µg/mL (≈ 2.46 µM).

In another assay the test system is Proteus vulgaris. The experiment in a line: Antimicrobial activity against Proteus vulgaris RCMB 010085 assessed as inhibition zone at 5 mg/ml after 24 hrs. In kind it is functional.
Details: not given
The method, boiled down: as §1
In the case of `C=CCNc1sc(C(C)=O)c(N)c1C(=O)Nc1ccc(S(=O)(=O)Nc2onc(C)c2C)cc1`, the outcome was inactive.

The assay is the same for the next values; noted with them: RCMB 010085, 24 h, read-out: IZ.
Consider `Cc1cc(C)n(-c2ccc(S(=O)(=O)Nc3onc(C)c3C)cc2)c(=O)c1C#N`, for which the zone of inhibition at 5000 µg/mL amounted to 19.5 mm.

For another assay, the system named is Proteus vulgaris. The experiment in a line: Antimicrobial activity against Proteus vulgaris RCMB 010085 assessed as absence of turbidity after 24 hrs.
Details: not given
The format is functional. The gist of the method:
as §2
Consider `C=CCNc1sc(C(C)=O)c(N)c1C(=O)Nc1ccc(S(=O)(=O)Nc2onc(C)c2C)cc1`, for which the MIC result is “inactive”.

Still in this assay, the particulars now being: RCMB 010085, 24 h.
In the case of `Cc1cc(C)n(-c2ccc(S(=O)(=O)Nc3onc(C)c3C)cc2)c(=O)c1C#N`, the MIC came out at 1.85 µg/mL (≈ 4.64 µM).

In a further assay the test system is Klebsiella pneumoniae. The experiment in a line: Antimicrobial activity against Klebsiella pneumoniae RCMB 010093 assessed as inhibition zone at 5 mg/ml after 24 hrs. The format is functional. The note with it: RCMB 010093, 24 h, read-out: IZ. The gist of the method:
as §1
With `C=CCNc1sc(C(C)=O)c(N)c1C(=O)Nc1ccc(S(=O)(=O)Nc2onc(C)c2C)cc1`, the zone of inhibition at 5000 µg/mL came to 18.9 mm.

Turning to `Cc1cc(C)n(-c2ccc(S(=O)(=O)Nc3onc(C)c3C)cc2)c(=O)c1C#N`, the zone of inhibition at 5000 µg/mL worked out at 21.4 mm.

The next assay has as its system Klebsiella pneumoniae. As to the kind of experiment: Antimicrobial activity against Klebsiella pneumoniae RCMB 010093 assessed as absence of turbidity after 24 hrs. In kind it is functional. The note with it: RCMB 010093, 24 h. The gist of the method: as §2
For the compound `C=CCNc1sc(C(C)=O)c(N)c1C(=O)Nc1ccc(S(=O)(=O)Nc2onc(C)c2C)cc1`, the MIC stood at 3.9 µg/mL (≈ 7.97 µM).

On to `Cc1cc(C)n(-c2ccc(S(=O)(=O)Nc3onc(C)c3C)cc2)c(=O)c1C#N`, for which the MIC came out at 0.98 µg/mL (≈ 2.46 µM).

The next assay has as its system Aspergillus fumigatus. As to the kind of experiment: Antifungal activity against Aspergillus fumigatus RCMB 02568 assessed as inhibition zone at 5 mg/ml after 48 hrs. The format is functional. The note with it: RCMB 02568, 48 h, read-out: IZ. The gist of the method:
(§3)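 Disk diffusion on nutrient agar seeded with 10^4 CFU/mL fungus. Sterile filter-paper disks carried 100 µL of a 5 mg/mL DMF solution, and DMF alone served as control. Plates were incubated at 25 °C for 48 h. Mean inhibition zone in mm ± SD was read beyond the 6 mm diameter, in triplicate.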
With `C=CCNc1sc(C(C)=O)c(N)c1C(=O)Nc1ccc(S(=O)(=O)Nc2onc(C)c2C)cc1`, the zone of inhibition at 5000 µg/mL was found to be 20.6 mm.

`Cc1cc(C)n(-c2ccc(S(=O)(=O)Nc3onc(C)c3C)cc2)c(=O)c1C#N`: the zone of inhibition at 5000 µg/mL amounted to 22.9 mm.

A further assay has as its system Aspergillus fumigatus. As to the kind of experiment: Antifungal activity against Aspergillus fumigatus RCMB 02568 assessed as absence of turbidity after 48 hrs. The note with it: RCMB 02568, 48 h. The format is functional. The gist of the method: (§4)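 Broth microdilution in Sabouraud liquid medium. DMF stocks at 1000 µg/mL were diluted in broth to give twofold serial dilutions over 500–0.007 µg/mL. Fungal inoculum was about 10^4 CFU/mL in 96-well plates, sealed and incubated at 25 °C for 48 h in a humid chamber. MIC was taken as the lowest concentration with no visible turbidity. DMF and uninoculated-medium controls were included.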
On to `C=CCNc1sc(C(C)=O)c(N)c1C(=O)Nc1ccc(S(=O)(=O)Nc2onc(C)c2C)cc1`, for which the minimum inhibitory concentration (MIC) came out at 0.98 µg/mL (≈ 2 µM).

For the compound `Cc1cc(C)n(-c2ccc(S(=O)(=O)Nc3onc(C)c3C)cc2)c(=O)c1C#N`, the MIC stood at 0.24 µg/mL (≈ 0.602 µM).

In a further assay the test system is Syncephalastrum racemosum. As to the kind of experiment: Antifungal activity against Syncephalastrum racemosum RCMB 05922 assessed as inhibition zone at 5 mg/ml after 48 hrs. In kind it is functional. The note with it: RCMB 05922, 48 h, read-out: IZ.
In the case of `C=CCNc1sc(C(C)=O)c(N)c1C(=O)Nc1ccc(S(=O)(=O)Nc2onc(C)c2C)cc1`, the zone of inhibition at 5000 µg/mL was determined as 21.1 mm.

For the compound `Cc1cc(C)n(-c2ccc(S(=O)(=O)Nc3onc(C)c3C)cc2)c(=O)c1C#N`, the zone of inhibition at 5000 µg/mL was determined as 20.3 mm.

The subject of the next assay is Syncephalastrum racemosum. The experiment in a line: Antifungal activity against Syncephalastrum racemosum RCMB 05922 assessed as absence of turbidity after 48 hrs. In kind it is functional. The note with it: RCMB 05922, 48 h.
With `C=CCNc1sc(C(C)=O)c(N)c1C(=O)Nc1ccc(S(=O)(=O)Nc2onc(C)c2C)cc1`, the MIC is 0.98 µg/mL (≈ 2 µM).

Turning to `Cc1cc(C)n(-c2ccc(S(=O)(=O)Nc3onc(C)c3C)cc2)c(=O)c1C#N`, the MIC amounted to 1.95 µg/mL (≈ 4.89 µM).

For a further assay, the system named is Geotrichum candidum. The experiment in a line: Antifungal activity against Geotrichum candidum RCMB 05097 assessed as inhibition zone at 5 mg/ml after 48 hrs. The format is functional. The note with it: RCMB 05097, 48 h, read-out: IZ. The method, boiled down:
as §3
In the case of `C=CCNc1sc(C(C)=O)c(N)c1C(=O)Nc1ccc(S(=O)(=O)Nc2onc(C)c2C)cc1`, the zone of inhibition at 5000 µg/mL came to 21.9 mm.

As to `Cc1cc(C)n(-c2ccc(S(=O)(=O)Nc3onc(C)c3C)cc2)c(=O)c1C#N`, the zone of inhibition at 5000 µg/mL came out at 23.1 mm.

The test system of another assay is Geotrichum candidum. As to the kind of experiment: Antifungal activity against Geotrichum candidum RCMB 05097 assessed as absence of turbidity after 48 hrs. In kind it is functional. The note with it: RCMB 05097, 48 h. The gist of the method:
as §4
`C=CCNc1sc(C(C)=O)c(N)c1C(=O)Nc1ccc(S(=O)(=O)Nc2onc(C)c2C)cc1`: the MIC amounted to 0.49 µg/mL (≈ 1 µM).

As for `Cc1cc(C)n(-c2ccc(S(=O)(=O)Nc3onc(C)c3C)cc2)c(=O)c1C#N`, the MIC was 0.24 µg/mL (≈ 0.602 µM).
